Columns and labels:
[1] = molecular target: T1, 5-hydroxytryptamine receptor 6 (Homo sapiens, UniProt P50406); assay: Displacement of [3H]LSD from human cloned 5-HT6 receptor expressed in HEK293 cells; assay type: cell-based
[2] = molecular target: T1, 5-hydroxytryptamine receptor 6; assay: Binding affinity to human 5-HT6 receptor
Summary of the method: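 Radioligand binding assay at human 5-HT6 receptor; Ki values determined in triplicate.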

[3] = molecular target: Sodium-dependent serotonin transporter (Homo sapiens) (UniProt P31645); assay: Inhibition of SERT at 1 uM
Sequence of Sodium-dependent serotonin transporter (Homo sapiens) (P31645 whole entry, looked up): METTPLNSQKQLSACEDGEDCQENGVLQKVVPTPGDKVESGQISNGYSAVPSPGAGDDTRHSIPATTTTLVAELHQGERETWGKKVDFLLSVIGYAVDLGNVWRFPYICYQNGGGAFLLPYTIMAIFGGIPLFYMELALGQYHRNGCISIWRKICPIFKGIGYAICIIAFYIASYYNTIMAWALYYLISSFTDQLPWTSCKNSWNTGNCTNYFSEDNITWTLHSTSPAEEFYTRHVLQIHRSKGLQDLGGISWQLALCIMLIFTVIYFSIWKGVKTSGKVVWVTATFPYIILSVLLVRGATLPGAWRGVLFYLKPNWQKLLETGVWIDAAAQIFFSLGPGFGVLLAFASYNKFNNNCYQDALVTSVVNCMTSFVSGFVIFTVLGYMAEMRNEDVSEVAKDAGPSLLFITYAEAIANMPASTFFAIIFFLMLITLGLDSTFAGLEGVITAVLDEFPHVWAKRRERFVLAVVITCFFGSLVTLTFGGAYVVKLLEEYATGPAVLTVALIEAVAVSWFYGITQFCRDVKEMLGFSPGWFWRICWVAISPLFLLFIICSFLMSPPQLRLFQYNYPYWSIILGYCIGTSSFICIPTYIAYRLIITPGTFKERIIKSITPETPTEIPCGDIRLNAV
Summary of the method: (§1)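 In-house selectivity panel of related receptors and transporters; each compound tested at 1 μM and 10 μM; percent inhibition determined in duplicate and the mean of the two reported.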

[4] = molecular target: T2, 5-hydroxytryptamine receptor 1A (Homo sapiens) (UniProt P08908); assay: Inhibition of 5-HT1A receptor at 10 uM; summary of the method: as §1
T2 sequence (whole entry): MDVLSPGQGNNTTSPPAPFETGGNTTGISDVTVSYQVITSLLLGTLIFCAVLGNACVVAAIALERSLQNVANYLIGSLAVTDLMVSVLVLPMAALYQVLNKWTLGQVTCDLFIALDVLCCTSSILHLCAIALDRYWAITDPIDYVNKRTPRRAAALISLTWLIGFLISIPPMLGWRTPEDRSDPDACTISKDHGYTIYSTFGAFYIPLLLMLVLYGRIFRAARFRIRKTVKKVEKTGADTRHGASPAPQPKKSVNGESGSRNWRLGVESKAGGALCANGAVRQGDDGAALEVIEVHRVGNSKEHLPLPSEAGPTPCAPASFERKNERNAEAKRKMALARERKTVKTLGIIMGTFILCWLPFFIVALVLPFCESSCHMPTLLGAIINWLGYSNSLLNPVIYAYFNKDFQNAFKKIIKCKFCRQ

[5] = Drug metabolism in human liver microsomes; assay type: ADME, Microsome; conditions: read-out: Drug metabolism
[6] = molecular target: T1, 5-hydroxytryptamine receptor 6; assay: Antagonist activity at human recombinant 5-HT6 receptor expressed in CHO cells assessed as inhibition of 5-HT-stimulated cAMP accumulation after 4 hrs by luciferase reporter gene assay; assay type: functional, cell-based
Summary of the method: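 Cell-based, non-radioactive reporter gene assay measuring antagonism of 5-HT-stimulated cAMP formation at human 5-HT6 receptor; IC50 and Kb values determined in duplicate.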

[7] = molecular target: Sodium-dependent dopamine transporter (Homo sapiens) (UniProt Q01959); assay: Inhibition of DAT at 10 uM; summary of the method: as §1
Sequence of Sodium-dependent dopamine transporter (Homo sapiens) (Q01959 whole entry): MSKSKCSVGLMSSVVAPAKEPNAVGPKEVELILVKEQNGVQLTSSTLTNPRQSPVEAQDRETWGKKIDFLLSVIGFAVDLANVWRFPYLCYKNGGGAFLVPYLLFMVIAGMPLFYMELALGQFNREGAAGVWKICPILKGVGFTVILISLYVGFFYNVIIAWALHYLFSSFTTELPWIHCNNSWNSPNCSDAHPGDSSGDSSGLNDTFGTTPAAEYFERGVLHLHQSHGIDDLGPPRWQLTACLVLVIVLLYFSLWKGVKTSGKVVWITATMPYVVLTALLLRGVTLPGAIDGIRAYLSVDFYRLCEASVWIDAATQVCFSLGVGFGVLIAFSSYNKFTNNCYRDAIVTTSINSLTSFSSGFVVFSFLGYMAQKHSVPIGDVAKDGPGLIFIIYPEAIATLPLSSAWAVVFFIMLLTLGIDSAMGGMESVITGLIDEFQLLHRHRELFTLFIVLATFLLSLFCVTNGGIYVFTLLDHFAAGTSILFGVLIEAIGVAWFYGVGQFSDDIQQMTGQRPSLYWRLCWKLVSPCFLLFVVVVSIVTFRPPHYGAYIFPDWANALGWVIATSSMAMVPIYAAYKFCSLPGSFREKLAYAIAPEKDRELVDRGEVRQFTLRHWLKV

[8] = molecular target: T3, Alpha-1B adrenergic receptor (Homo sapiens) (UniProt P35368); assay: Inhibition of alpha1B adrenergic receptor at 1 uM; summary of the method: as §1
T3 sequence (whole entry): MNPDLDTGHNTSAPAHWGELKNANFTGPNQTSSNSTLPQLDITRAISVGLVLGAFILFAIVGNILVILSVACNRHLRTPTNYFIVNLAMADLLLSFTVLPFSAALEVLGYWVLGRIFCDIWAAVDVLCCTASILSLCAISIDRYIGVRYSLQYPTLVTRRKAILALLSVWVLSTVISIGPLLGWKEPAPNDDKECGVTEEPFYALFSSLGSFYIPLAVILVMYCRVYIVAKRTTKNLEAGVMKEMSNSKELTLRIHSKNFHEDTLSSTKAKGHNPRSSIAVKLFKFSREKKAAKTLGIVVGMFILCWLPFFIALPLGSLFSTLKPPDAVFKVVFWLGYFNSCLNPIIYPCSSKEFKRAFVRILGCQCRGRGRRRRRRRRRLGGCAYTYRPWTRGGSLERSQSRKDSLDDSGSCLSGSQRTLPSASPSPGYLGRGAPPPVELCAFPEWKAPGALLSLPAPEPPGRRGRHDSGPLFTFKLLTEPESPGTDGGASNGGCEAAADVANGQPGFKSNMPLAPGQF

[9] = molecular target: CYP2C19 (Homo sapiens, UniProt P33261); assay: Inhibition of human CYP2C19 at 3 uM; assay type: ADME
Sequence of CYP2C19 (P33261 whole entry, canonical isoform): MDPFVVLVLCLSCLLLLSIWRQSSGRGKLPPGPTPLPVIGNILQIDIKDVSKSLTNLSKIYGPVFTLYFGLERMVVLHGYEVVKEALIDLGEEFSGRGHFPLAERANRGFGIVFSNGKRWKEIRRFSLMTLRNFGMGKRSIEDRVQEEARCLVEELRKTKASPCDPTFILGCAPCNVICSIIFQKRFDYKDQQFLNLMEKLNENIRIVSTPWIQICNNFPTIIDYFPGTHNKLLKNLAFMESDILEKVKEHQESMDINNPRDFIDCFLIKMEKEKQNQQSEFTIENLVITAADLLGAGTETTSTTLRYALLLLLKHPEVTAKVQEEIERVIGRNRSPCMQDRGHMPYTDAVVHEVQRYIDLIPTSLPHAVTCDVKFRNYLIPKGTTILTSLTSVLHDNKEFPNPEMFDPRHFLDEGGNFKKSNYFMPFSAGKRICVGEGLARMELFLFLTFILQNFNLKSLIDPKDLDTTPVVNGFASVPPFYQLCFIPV
Summary of the method: (§2)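 Isoform-selective inhibition assays using heterologously expressed human CYP enzymes; compounds tested at 3 μM; percent inhibition reported.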

[10] = molecular target: Sodium-dependent serotonin transporter (Homo sapiens) (UniProt P31645); assay: Inhibition of SERT at 10 uM; summary of the method: as §1
[11] = molecular target: D(2) dopamine receptor (Homo sapiens) (UniProt P14416); assay: Inhibition of dopamine D2 receptor at 1 uM; summary of the method: as §1
Sequence of D(2) dopamine receptor (Homo sapiens) (P14416 whole entry): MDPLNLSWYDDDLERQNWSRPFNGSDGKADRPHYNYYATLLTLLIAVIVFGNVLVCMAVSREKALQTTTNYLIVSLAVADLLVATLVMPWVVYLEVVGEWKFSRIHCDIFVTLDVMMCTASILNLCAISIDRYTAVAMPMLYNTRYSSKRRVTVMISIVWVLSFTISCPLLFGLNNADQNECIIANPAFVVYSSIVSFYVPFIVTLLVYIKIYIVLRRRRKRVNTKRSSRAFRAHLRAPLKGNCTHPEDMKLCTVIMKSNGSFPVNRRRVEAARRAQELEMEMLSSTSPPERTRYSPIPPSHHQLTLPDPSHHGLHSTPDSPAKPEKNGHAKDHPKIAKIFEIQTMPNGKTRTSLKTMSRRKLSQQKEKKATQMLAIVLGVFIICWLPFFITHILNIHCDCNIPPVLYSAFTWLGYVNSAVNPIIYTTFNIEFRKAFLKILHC

[12] = molecular target: T3, Alpha-1B adrenergic receptor (Homo sapiens); assay: Inhibition of alpha1B adrenergic receptor at 10 uM; summary of the method: as §1
[13] = Drug metabolism in rat liver microsomes; assay type: ADME, Microsome; conditions: read-out: Drug metabolism
[14] = molecular target: Sodium-dependent dopamine transporter (Homo sapiens) (UniProt Q01959); assay: Inhibition of DAT at 1 uM; summary of the method: as §1
[15] = molecular target: Histamine H4 receptor (Homo sapiens) (UniProt Q9H3N8); assay: Inhibition of histamine H4 receptor at 10 uM; summary of the method: as §1
Sequence of Histamine H4 receptor (Homo sapiens) (Q9H3N8 whole entry): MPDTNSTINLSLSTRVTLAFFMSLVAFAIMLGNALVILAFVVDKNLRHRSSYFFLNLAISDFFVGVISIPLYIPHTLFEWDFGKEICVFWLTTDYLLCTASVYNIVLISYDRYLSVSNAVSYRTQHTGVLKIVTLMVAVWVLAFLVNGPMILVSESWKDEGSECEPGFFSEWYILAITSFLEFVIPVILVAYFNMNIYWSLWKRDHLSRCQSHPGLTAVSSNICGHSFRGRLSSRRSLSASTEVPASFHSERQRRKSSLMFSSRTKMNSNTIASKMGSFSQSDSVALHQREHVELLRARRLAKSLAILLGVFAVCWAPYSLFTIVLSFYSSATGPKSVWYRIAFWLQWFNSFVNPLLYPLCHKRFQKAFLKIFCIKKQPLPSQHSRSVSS

[16] = molecular target: D(2) dopamine receptor (Homo sapiens) (UniProt P14416); assay: Inhibition of dopamine D2 receptor at 10 uM; summary of the method: as §1
[17] = molecular target: T2, 5-hydroxytryptamine receptor 1A (Homo sapiens); assay: Inhibition of 5-HT1A receptor at 1 uM; summary of the method: as §1
[18] = molecular target: Histamine H3 receptor (Homo sapiens) (UniProt Q9Y5N1); assay: Inhibition of histamine H3 receptor at 1 uM; summary of the method: as §1
Sequence of Histamine H3 receptor (Homo sapiens) (Q9Y5N1 whole entry): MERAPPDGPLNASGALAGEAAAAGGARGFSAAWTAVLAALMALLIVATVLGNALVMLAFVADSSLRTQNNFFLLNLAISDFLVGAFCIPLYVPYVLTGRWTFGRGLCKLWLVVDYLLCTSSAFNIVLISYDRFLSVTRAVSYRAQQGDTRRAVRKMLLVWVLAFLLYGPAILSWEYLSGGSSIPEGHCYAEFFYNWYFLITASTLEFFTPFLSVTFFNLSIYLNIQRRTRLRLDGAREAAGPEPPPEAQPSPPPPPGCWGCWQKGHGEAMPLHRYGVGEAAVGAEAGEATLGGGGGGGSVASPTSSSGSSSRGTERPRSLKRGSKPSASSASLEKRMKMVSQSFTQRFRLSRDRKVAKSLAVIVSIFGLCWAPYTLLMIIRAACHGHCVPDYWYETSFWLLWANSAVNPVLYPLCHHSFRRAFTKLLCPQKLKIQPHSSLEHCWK

[19] = molecular target: CYP3A4 (Homo sapiens, UniProt P08684); assay: Inhibition of human CYP3A4 at 3 uM; assay type: ADME; summary of the method: as §2
Sequence of CYP3A4 (P08684 whole entry): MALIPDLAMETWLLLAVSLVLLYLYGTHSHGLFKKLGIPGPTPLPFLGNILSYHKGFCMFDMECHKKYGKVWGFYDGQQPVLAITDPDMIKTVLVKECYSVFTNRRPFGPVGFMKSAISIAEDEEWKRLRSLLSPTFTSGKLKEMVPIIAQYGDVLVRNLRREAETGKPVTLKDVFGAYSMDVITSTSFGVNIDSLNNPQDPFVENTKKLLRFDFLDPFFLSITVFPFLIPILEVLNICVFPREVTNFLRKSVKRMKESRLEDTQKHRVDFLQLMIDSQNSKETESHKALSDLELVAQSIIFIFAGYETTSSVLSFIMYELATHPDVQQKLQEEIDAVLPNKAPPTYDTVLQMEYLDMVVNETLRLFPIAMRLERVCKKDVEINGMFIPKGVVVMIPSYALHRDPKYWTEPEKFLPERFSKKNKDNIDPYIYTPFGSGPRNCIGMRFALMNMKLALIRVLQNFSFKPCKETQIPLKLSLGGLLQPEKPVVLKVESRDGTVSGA

[20] = molecular target: 5-hydroxytryptamine receptor 2A (Homo sapiens) (UniProt P28223); assay: Inhibition of 5-HT2A receptor at 1 uM; summary of the method: as §1
Sequence of 5-hydroxytryptamine receptor 2A (Homo sapiens) (P28223 whole entry): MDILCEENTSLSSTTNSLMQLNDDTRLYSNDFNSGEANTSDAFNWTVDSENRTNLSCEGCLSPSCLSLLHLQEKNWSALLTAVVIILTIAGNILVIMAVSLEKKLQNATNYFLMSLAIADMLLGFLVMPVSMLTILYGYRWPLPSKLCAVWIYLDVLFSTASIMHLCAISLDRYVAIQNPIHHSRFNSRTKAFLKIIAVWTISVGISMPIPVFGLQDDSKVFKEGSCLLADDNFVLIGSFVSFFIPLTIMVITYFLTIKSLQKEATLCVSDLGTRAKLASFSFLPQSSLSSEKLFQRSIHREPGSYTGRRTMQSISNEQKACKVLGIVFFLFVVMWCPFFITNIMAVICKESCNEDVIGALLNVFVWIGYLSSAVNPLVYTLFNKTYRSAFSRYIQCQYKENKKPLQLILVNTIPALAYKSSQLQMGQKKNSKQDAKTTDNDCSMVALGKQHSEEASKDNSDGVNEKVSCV

[21] = molecular target: Histamine H4 receptor (Homo sapiens) (UniProt Q9H3N8); assay: Inhibition of histamine H4 receptor at 1 uM; summary of the method: as §1
[22] = molecular target: 5-hydroxytryptamine receptor 2A (Homo sapiens) (UniProt P28223); assay: Inhibition of 5-HT2A receptor at 10 uM; summary of the method: as §1
[23] = molecular target: CYP2D6 (Homo sapiens, UniProt P10635); assay: Inhibition of human CYP2D6 at 3 uM; assay type: ADME; summary of the method: as §2
Sequence of CYP2D6 (P10635 whole entry): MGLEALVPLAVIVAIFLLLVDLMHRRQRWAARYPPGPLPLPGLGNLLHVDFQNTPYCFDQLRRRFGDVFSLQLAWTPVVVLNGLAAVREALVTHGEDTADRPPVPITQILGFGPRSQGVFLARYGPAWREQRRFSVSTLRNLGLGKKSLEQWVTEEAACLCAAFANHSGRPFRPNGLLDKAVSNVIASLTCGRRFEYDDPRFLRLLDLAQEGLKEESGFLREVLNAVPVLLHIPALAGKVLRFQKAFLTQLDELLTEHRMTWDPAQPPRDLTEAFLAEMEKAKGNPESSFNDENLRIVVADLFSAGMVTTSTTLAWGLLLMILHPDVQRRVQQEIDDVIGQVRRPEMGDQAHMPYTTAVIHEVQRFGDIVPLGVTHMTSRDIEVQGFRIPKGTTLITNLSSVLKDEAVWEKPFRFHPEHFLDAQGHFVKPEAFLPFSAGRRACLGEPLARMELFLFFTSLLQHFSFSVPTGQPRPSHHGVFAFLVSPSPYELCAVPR

[24] = molecular target: Histamine H3 receptor (Homo sapiens) (UniProt Q9Y5N1); assay: Inhibition of histamine H3 receptor at 10 uM; summary of the method: as §1

T1 sequence (P50406 whole entry): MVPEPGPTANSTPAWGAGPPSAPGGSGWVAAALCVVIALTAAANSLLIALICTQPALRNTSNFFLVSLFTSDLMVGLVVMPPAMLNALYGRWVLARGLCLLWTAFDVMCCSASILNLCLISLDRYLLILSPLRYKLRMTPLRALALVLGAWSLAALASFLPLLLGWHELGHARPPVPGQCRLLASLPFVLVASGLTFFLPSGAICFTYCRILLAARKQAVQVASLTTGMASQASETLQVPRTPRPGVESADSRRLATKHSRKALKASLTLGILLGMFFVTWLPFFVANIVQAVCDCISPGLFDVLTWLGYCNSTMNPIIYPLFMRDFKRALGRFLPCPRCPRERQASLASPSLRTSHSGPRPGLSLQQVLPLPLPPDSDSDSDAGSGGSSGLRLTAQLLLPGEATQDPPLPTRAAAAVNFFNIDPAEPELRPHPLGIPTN

## CN(C)C1CCc2c(c3ccccc3n2S(=O)(=O)c2ccc(Br)cc2)C1 (racemic)
[1]
  Ki: 15.5 nM

## CN(C)C1CCc2c(c3cc(Cl)ccc3n2S(=O)(=O)c2ccccc2)C1 (racemic)
[1]
  Ki: 16.1 nM

## CN(C)C1CCc2c(c3ccccc3n2S(=O)(=O)c2ccccc2Br)C1 (racemic)
[1]
  Ki: 2.85 nM

## COc1ccc2c(c1)c1c(n2S(=O)(=O)c2ccccc2F)CCC(N(C)C)C1 (racemic)
[1]
  Ki: 3.63 nM

## CN(C)C1CCc2c(c3cc(F)cc(F)c3n2S(=O)(=O)c2ccccc2)C1 (racemic)
[1]
  Ki: 7.95 nM

## CN(C)C1CCc2c(c3cc(Br)ccc3n2S(=O)(=O)c2ccc(F)c(F)c2F)C1 (racemic)
[1]
  Ki: 61.2 nM

## CN(C)C1CCc2c(c3cc(Br)ccc3n2S(=O)(=O)c2cccc(C(F)(F)F)c2)C1 (racemic)
[1]
  Ki: 5.5 nM

## COc1ccc2c(c1)c1c(n2S(=O)(=O)c2cccc(C(F)(F)F)c2)CCC(N)C1 (racemic)
[1]
  Ki: 39.1 nM

## COc1ccc2c(c1)c1c(n2S(=O)(=O)c2ccccc2Cl)CCC(N(C)C)C1 (racemic)
[1]
  Ki: 4.68 nM

## COc1ccc2c(c1)c(CCN(C)C)c1n2S(=O)(=O)c2ccccc2-1
[2]
  Ki: 96 nM

## COc1ccc(S(=O)(=O)n2c3c(c4ccccc42)CC(N(C)C)CC3)cc1 (racemic)
[1]
  Ki: 20.4 nM

## COc1ccc(S(=O)(=O)n2c3c(c4cc(SC)ccc42)CC(N(C)C)CC3)cc1 (racemic)
[1]
  Ki: 6.89 nM

## CN(C)C1CCc2c(c3ccccc3n2S(=O)(=O)c2ccccc2Cl)C1 (racemic)
[1]
  Ki: 9.15 nM

## CSc1ccc2c(c1)c1c(n2S(=O)(=O)c2ccccc2)CCC(N(C)C)C1 (racemic)
[1]
  Ki: 4.57 nM

## CN(C)C1CCc2c(c3ccccc3n2S(=O)(=O)c2cccc(C(F)(F)F)c2)C1 (racemic)
[3]
  inhibition: 9.14%
[4]
  inhibition: 57.5%
[5]
  metabolised: 17%
[6]
  IC50: 1950 nM
  Kb: 20.4 nM
[7]
  inhibition: 24.8%
[8]
  inhibition: 5.26%
[9]
  inhibition at 3 µM: 50%
[10]
  inhibition: 20.7%
[11]
  inhibition: 16.3%
[12]
  inhibition: 8.72%
[13]
  metabolised: 72%
[14]
  inhibition: 18.4%
[1]
  Ki: 1.92 nM
[15]
  inhibition: 18%
[16]
  inhibition: 60.4%
[17]
  inhibition: 44.5%
[18]
  inhibition: 26.8%
[19]
  inhibition at 3 µM: 10%
[20]
  inhibition: 5.6%
[21]
  inhibition: 4.14%
[22]
  inhibition: 19.6%
[23]
  inhibition at 3 µM: 50%
[24]
  inhibition: 49.1%

## CN(C)C1CCc2c(c3cc(Br)ccc3n2S(=O)(=O)c2cc(C(F)(F)F)ccc2Cl)C1 (racemic)
[1]
  Ki: 70.6 nM

## CC(C)c1ccc(S(=O)(=O)n2c3c(c4cc(Br)ccc42)CC(N(C)C)CC3)cc1 (racemic)
[1]
  Ki: 7.5 nM

## CSc1ccc2c(c1)c1c(n2S(=O)(=O)c2cccc(Cl)c2)CCC(N(C)C)C1 (racemic)
[1]
  Ki: 2.68 nM

## CN(C)C1CCc2c(c3cc(F)ccc3n2S(=O)(=O)c2ccccc2Br)C1 (racemic)
[1]
  Ki: 5.02 nM

## CN(C)C1CCc2c(c3ccccc3n2S(=O)(=O)c2ccccc2)C1 (racemic)
[1]
  Ki: 8.82 nM

## COc1ccc2c(c1)c1c(n2S(=O)(=O)c2cccc(C(F)(F)F)c2)CCC(N(C)C)C1 (racemic)
[1]
  Ki: 3.71 nM

## CN(C)C1CCc2c(c3cc(Br)ccc3n2S(=O)(=O)c2ccccc2)C1 (racemic)
[3]
  inhibition: 0%
[4]
  inhibition: 43.9%
[6]
  IC50: 2060 nM
  Kb: 21.5 nM
[7]
  inhibition: 7.7%
[8]
  inhibition: 4.22%
[9]
  inhibition at 3 µM: 50%
[10]
  inhibition: 2.77%
[11]
  inhibition: 16.4%
[12]
  inhibition: 16.2%
[14]
  inhibition: 0%
[1]
  Ki: 1.83 nM
[15]
  inhibition: 3.85%
[16]
  inhibition: 67.4%
[17]
  inhibition: 22.3%
[18]
  inhibition: 23.4%
[19]
  inhibition at 3 µM: 10%
[20]
  inhibition: 15.2%
[21]
  inhibition: 0%
[22]
  inhibition: 51.4%
[23]
  inhibition at 3 µM: 50%
[24]
  inhibition: 24.8%

## CNC1CCc2c(c3cc(OC)ccc3n2S(=O)(=O)c2cccc(C(F)(F)F)c2)C1 (racemic)
[1]
  Ki: 13.1 nM

## NC1Cc2cccc3c2c(cn3S(=O)(=O)c2ccccc2)C1 (configuration not stated)
[2]
  Ki: 1.6 nM

## COc1ccc(S(=O)(=O)n2c3c(c4cc(Br)ccc42)CC(N(C)C)CC3)cc1 (racemic)
[1]
  Ki: 29 nM

## CN(C)C1CCc2c(c3cc(Cl)ccc3n2S(=O)(=O)c2ccc(Br)cc2)C1 (racemic)
[1]
  Ki: 41.1 nM

## CN(C)C1CCc2c(c3cc(Cl)ccc3n2S(=O)(=O)c2cccc(C(F)(F)F)c2)C1 (racemic)
[1]
  Ki: 12.2 nM

## NC1CCc2c(c3ccccc3n2S(=O)(=O)c2cccc(C(F)(F)F)c2)C1 (racemic)
[1]
  Ki: 73.4 nM

## COc1ccc(S(=O)(=O)n2c3c(c4cc(OC)ccc42)CC(N(C)C)CC3)cc1 (racemic)
[1]
  Ki: 19.8 nM

## CNC1CCc2c(c3ccccc3n2S(=O)(=O)c2cccc(C(F)(F)F)c2)C1 (racemic)
[1]
  Ki: 17.1 nM

## Cc1ccc(S(=O)(=O)n2c3c(c4ccccc42)CC(N(C)C)CC3)cc1 (racemic)
[1]
  Ki: 8.28 nM

## CN(C)C1CCc2c(c3cc(Br)ccc3n2S(=O)(=O)c2ccc(F)c(F)c2)C1 (racemic)
[1]
  Ki: 29 nM

## CN(C)C1CCc2c(c3ccccc3n2S(=O)(=O)c2ccccc2F)C1 (racemic)
[1]
  Ki: 10.4 nM

## Cc1ccc(S(=O)(=O)n2c3c(c4cc(Cl)ccc42)CC(N(C)C)CC3)cc1 (racemic)
[1]
  Ki: 18.1 nM

## CN(C)C1CCc2c(c3ccccc3n2S(=O)(=O)c2cccc(Cl)c2)C1 (racemic)
[3]
  inhibition: 2.69%
[4]
  inhibition: 50.3%
[7]
  inhibition: 7.21%
[8]
  inhibition: 4.24%
[10]
  inhibition: 1.49%
[11]
  inhibition: 15.3%
[12]
  inhibition: 7.92%
[14]
  inhibition: 0%
[1]
  Ki: 4.21 nM
[15]
  inhibition: 10.3%
[16]
  inhibition: 32.1%
[17]
  inhibition: 29.9%
[18]
  inhibition: 11%
[20]
  inhibition: 7.37%
[21]
  inhibition: 4.9%
[22]
  inhibition: 35.2%
[24]
  inhibition: 39.9%

## CN(C)C1CCc2c(c3cc(F)ccc3n2S(=O)(=O)c2cccc(Cl)c2)C1 (racemic)
[1]
  Ki: 5.01 nM

## CN(C)C1CCc2c(c3cc(Cl)ccc3n2S(=O)(=O)c2ccccc2Br)C1 (racemic)
[1]
  Ki: 8.13 nM

Source: ChEMBL document CHEMBL2163192, “N,N-Dimethyl-[9-(arylsulfonyl)-2,3,4,9-tetrahydro-1H-carbazol-3-yl]amines as novel, potent and selective 5-HT₆ receptor antagonists” (Bioorg Med Chem Lett, 2012)
